Measured values of several laboratories.
Protocols differ between the studies behind these lines.
Target: Voltage-gated inwardly rectifying potassium channel KCNH2 (KCNH2, Homo sapiens, UniProt Q12809)

COc1ncc(C)c(-c2ccc3c(c2)[nH]c(=O)c2cnn([C@H]4CCOC4)c23)c1C — IC50 (ion current, inhibitor): 4 µM
Cc1nc2cnc(N)c(C#Cc3cncc(C(=O)Nc4ccc(CN5CCN(C)CC5)c(C(F)(F)F)c4)c3)c2nc1C — IC50 (ion current, inhibitor): 2.4 µM
O=C(Cc1ccc(F)c(C(F)F)c1)N1CCN(c2ccc3nncn3n2)CC1 — inhibition (ligand displacement, radioligand; 30 µM): 38%
CNC(=O)[C@@]12C[C@@H]1[C@@H](n1cnc3c(NCCc4ccc(OC)c(OC)c4)nc(C#Cc4ccc(Cl)s4)nc31)[C@H](O)[C@@H]2O — inhibition (ion current, inhibitor; 10 µM): > 50%
CCc1cc(O)ccc1-c1ccc2c(-c3nc4c([nH]3)CN(C(C)C)[C@H](C(=O)N3CC(N(C)C)C3)C4)n[nH]c2c1 — inhibition (ion current, inhibitor; 13 µM): < 5%
N=c1n(CCN2CCCCC2)c2ccccc2n1CC(O)c1cccc(Br)c1 (centres unmarked) — inhibition (ion current, inhibitor, patch clamp; HEK293; 10 µM): 99%
Ic1cccc2cnccc12 — inhibition (ligand displacement, radioligand; 10 µM): 31%
O=C(Cc1ccc(F)c(CF)c1)N1CCN(c2ccc3nncn3n2)CC1 — inhibition (ligand displacement, radioligand; 30 µM): 23%
CNC(=O)[C@@]12C[C@@H]1[C@@H](n1cnc3c(NCCc4ccc(O)c(OC)c4)nc(C#Cc4ccc(Br)s4)nc31)[C@H](O)[C@@H]2O — inhibition (ion current, inhibitor; 10 µM): > 50%
CCN(CC)CCNC(=O)C1CCN(c2ccc3nnc(-c4cccc(C)c4)n3n2)CC1 — inhibition (ion current, inhibitor, patch clamp; HEK293; 10 µM): 58%
CCN(Cc1ccccc1C(F)(F)F)C(=O)C1CCN(S(=O)(=O)c2ccc3[nH]ncc3c2)CC1 — inhibition (ligand displacement, radioligand; 10 µM): 18%
